Source: BindingDB's records for doi:10.1016/j.bmc.2019.03.030 (Northwestern University, 2019)

Target: Sigma non-opioid intracellular receptor 1 (Homo sapiens, UniProt Q99720)
Assay: Displacement of [3H]-(+)-pentazocine from sigma1 receptor (unknown origin) expressed in HEK293 cell membranes after 120 mins by microbeta scintillation counting method
How it was run: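 Radioligand binding run by an external screening program; sigma-1 tracer [3H]-pentazocine, sigma-2 tracer [3H]-DTG. Each compound first tested at a single 10 μM concentration. Those giving >50% inhibition were then titrated over a dose range to derive pKi.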

Chain of Sigma non-opioid intracellular receptor 1 (Q99720 whole entry): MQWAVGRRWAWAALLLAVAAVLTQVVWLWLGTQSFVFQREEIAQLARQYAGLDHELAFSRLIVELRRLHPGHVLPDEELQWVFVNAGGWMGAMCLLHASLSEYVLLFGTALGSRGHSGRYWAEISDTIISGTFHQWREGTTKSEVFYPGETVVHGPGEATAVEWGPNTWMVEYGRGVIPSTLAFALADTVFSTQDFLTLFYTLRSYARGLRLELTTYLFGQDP

Ki: 16 nM
SMILES: O=C(c1c2c(nn1-c1ccc(F)cc1)CCC(NCc1ccc(F)cc1)C2)N1CCCCC1 (stereo unspecified)
